Assay results: the RNAGym collection of RNA variant scans (doi:10.1126/science.aae0568)
This sample holds only a part of the variants without activity.

B1: tRNA (parent)
chain: GUUCCGUUGGCGUAAUGGUAACGCGUCUCCCUCCUAAGGAGAAGACUGCGGGUUCGAGUCCCGUACGGAACG

Variants of: B1
Experiment: yeast fitness relative to wild type (ratio to wild type); higher = fitter; tRNA-Arg(CCU), competitive growth, 37 C, YPD
How it was run: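 Genotype frequency changes were the basis for Darwinian fitness relative to wild type. The frequencies came from 100-nucleotide paired-end sequencing of gene amplicons from the start population and each end population of pooled yeast strains with tRNA-Arg(CCU) gene variants at the native locus. Competition ran in YPD at 37°C for 24 hours in six replicates, genotypes needed ≥ 100 starting reads, and estimates < 0.5 were set to 0.5.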

Variant | yeast fitness
C4A U8C U59A | ≤ 0.5
C4A C61U A69C | 0.578
C4A U28A C62U C66A | ≤ 0.5
C4A C24G A69U | ≤ 0.5
C4A G17A G18A G25A C55A | ≤ 0.5
C4A U7A A14G G17C G56A C62U | ≤ 0.5
C4A U16C U35G A45U G51A | ≤ 0.5
C4A G10A G56C C60G C66U | ≤ 0.5
C4A G17C C22U | ≤ 0.5
C4A C31U A37G G48A U54A C55G A65U | ≤ 0.5
C4A U54C C61G | ≤ 0.5
C4A U13C U28A C34G | ≤ 0.5
C4A C22A C33A G39C | ≤ 0.5
C4A C27U G39C | 0.632
C4A C33G A45G | ≤ 0.5
C4A U35A A37U G67U | ≤ 0.5
C4A U32A G38C U47A | ≤ 0.5
C4A U7A A20U C27G C29U C62G | 0.549
C4A C33U A37G | ≤ 0.5
C4A G25C U32A A40C | ≤ 0.5
C4G A14C G25C A45U U47A A57U | ≤ 0.5
C4A C27U A40U G52C C60G | ≤ 0.5
C4A G9C C30A G39A G56C | ≤ 0.5
C4A C11A U47G | ≤ 0.5

Variant | yeast fitness
C4A C34G C66U | 0.576
C4A G25A C27U U28G C33G A36G | ≤ 0.5
C4A G12C U19C C24G A43U G67A | ≤ 0.5
C4A G38C G68A A69C | ≤ 0.5
C4A G10A G23A | ≤ 0.5
C4A C30U C55U | ≤ 0.5
C4G A14U C24U C49G | ≤ 0.5
C4A U32C G48C C55U | ≤ 0.5
C4A C33G A45G A70U | ≤ 0.5
C4A G41A A42C U59A | ≤ 0.5
C4A G9C A14G C30A G39A | ≤ 0.5
C4A G6A G25A C29G A57G | ≤ 0.5
C4A C24A A42G | 0.603
C4G A14C G48C | 0.579
C4A C31U A42C C66A | 0.523
C4A C24G A37G G50C | ≤ 0.5
C4A U32C A40U C49G G68C | ≤ 0.5
C4A G6A C33U A43U C49G G50C C61U C66U | ≤ 0.5
C4A C24U | 0.733
C4A C24G | 0.714
C4A G51C U54A G56C | ≤ 0.5
C4A G9A C24U C30U A36G G67A | 0.565
C4A C24U A36U G39C C46G C55A C66G | ≤ 0.5
C4A G56C C60G C66U | 0.568

Variant | yeast fitness
C4G A15U G56C | ≤ 0.5
C4G A20U C22G A37C A43C A65G | ≤ 0.5
C4A G10A U54A | ≤ 0.5
C4G A20C C30A C31G C34A A37G C49A A57C | ≤ 0.5
C4A C30G A45C C61G | ≤ 0.5
C4A U13A A70G | ≤ 0.5
C4A U7G C27U A45C | ≤ 0.5
C4A U64C G68C | 0.971
C4A C30U A40G | 0.542
C4A C30U G38C A42G | ≤ 0.5
C4A C22G C33U A40U U59A | ≤ 0.5
C4G A14G C24G | ≤ 0.5
C4A G18C C29A C31A | 0.562
C4A G6A C11A C22U C29U C61A G67A | ≤ 0.5
C4A U19A C27U | 0.562
C4A U54G | 0.612
C4G A14G G38A G56C A70G | ≤ 0.5
C4A C29U C55U G63A | ≤ 0.5
C4A G18A G25C | 0.515
C4A C24G C61A C66U | ≤ 0.5
C4A C22A A69U | 0.528
C4G A14C C49U | ≤ 0.5
C4A C11U C30U G39C C55G | ≤ 0.5
C4A G10C C29G A65G | ≤ 0.5

Variant | yeast fitness
C4A C34G G38C A70G | ≤ 0.5
C4A C33A G39A G51C | 0.657
C4A C49U A65U | ≤ 0.5
C4A C22G C27U | 0.522
C4A G12C U19C C24G A43U C61U | 0.532
C4A G6C C55U G68C | ≤ 0.5
C4A U7A C31A C55A | 0.717
C4A G6C C55U | ≤ 0.5
C4G A14U U32C A45U C49G U64C | ≤ 0.5
C4A C24U G58A C62U | 0.587
C4A G18A G58A A70U | ≤ 0.5
C4A G39C C66U | ≤ 0.5
C4G A15U C33A G68C | ≤ 0.5
C4G A15U A40C | ≤ 0.5
C4G A15U C55A | ≤ 0.5
C4A U16A C29G U32C C55U C66U | ≤ 0.5
C4A C46G C62U | 0.609
C4A U28C | 0.64
C4G A15U A40C C60A C61G A65C | ≤ 0.5
C4A G23A C24G C61A C66U | ≤ 0.5
C4A U19C A42G C60G | ≤ 0.5
C4G A14C C24G U53C C62G | ≤ 0.5
C4G A15G U54A A70U | ≤ 0.5
C4A G17A U19C G41A C66U | ≤ 0.5

Variant | yeast fitness
C4A U19G A69C | 0.587
C4A G17C G23C A57C | ≤ 0.5
C4G A14U A21C | 0.764
C4A G6C C22U G51C C62A | ≤ 0.5
C4A G68U A69G | 0.705
C4A G18A C27A A37C G56A | 0.579
C4A U32A A57G A65U | ≤ 0.5
C4A C27G C34G A37U U64A | ≤ 0.5
C4A G23A C33G | 0.655
C4A C30G U59A | 0.528
C4A G39A C55U U59G G68C | ≤ 0.5
C4A U35C A57U | ≤ 0.5
C4A C30A A40G | 0.74
C4A G23A U53C A57C | ≤ 0.5
C4G A20C U54G | 0.529
C4A C11U A37C | 0.537
C4A C30G G50A | ≤ 0.5
C4A C11U C29G C34A G39C | ≤ 0.5
C4A C27U A37G | 0.566
C4A C49A | 0.684
C4A U7A U13A C30A U64C | 0.56
C4A C29G C34G C49U | 0.557
C4A U26G G44C G56C G58A G68C | ≤ 0.5
C4A G10C C33U C46G U54A | ≤ 0.5

Variant | yeast fitness
C4A G6C G10A U28A | ≤ 0.5
C4G A14C A20G | 0.619
C4A G10C U26A U64A | ≤ 0.5
C4A G23A U35G C61A | ≤ 0.5
C4G A14C G25C A45U A57U | 0.55
C4A G58A | 0.878
C4A C34G G39C | ≤ 0.5
C4A U47A A70G | 0.536
C4A C33U A65C | ≤ 0.5
C4G A20U C31G G51A | ≤ 0.5
C4A U13C A20C C34A G39C A43U | ≤ 0.5
C4A G17C G23C A45C C66U | ≤ 0.5
C4A U7A U8G | ≤ 0.5
C4A G6A C11A C22U C29U C55A G68U | ≤ 0.5
C4A G18C C29A C31A A36U | ≤ 0.5
C4A G18A A20C U26G C27U C49U A69C | ≤ 0.5
C4A U8C A14U A20C U28G | 0.54
C4A G18C C34U | ≤ 0.5
C4A U8A C24U | ≤ 0.5
C4A U13A G18A G68C | ≤ 0.5
C4A U35A U47C C49U C62A A69G | ≤ 0.5
C4A C27U C61U | 0.62
C4A C30G C49U | 0.566
C4A C30G C49G | ≤ 0.5

Variant | yeast fitness
C4A U28G G48A C49G G50U | ≤ 0.5
C4A G52A | 0.884
C4A C27A G38A | 0.513
C4A U26C A37G G67C | ≤ 0.5
C4A C30G A40U A45U G48A | ≤ 0.5
C4A G6A U16C G38A G58C C66U | ≤ 0.5
C4G A14G G52A | ≤ 0.5
C4A U32C A40U A69U | ≤ 0.5
C4A C11U | 0.781
C4A U32C | 0.912
C4A C34A | 0.817
C4A C34U | 0.666
C4A U7A U8A C46A G48A U64G | ≤ 0.5
C4A U13G U32G C55U G63C | ≤ 0.5
C4A G12C A21C C22G C55A C60U C62G A69C | ≤ 0.5
C4G A21G A36U | ≤ 0.5
C4G A21C | 0.609
C4A C29G A40U | ≤ 0.5
C4A U26A U32G A42C A57U | ≤ 0.5
C4A U8G U64C | 0.545
C4A G51A | 0.725
C4G A15C U26G G41C C60G | 0.631
C4A G6A U28G A37G | 0.738
